Laboratory results taken from ChEMBL document CHEMBL1152930, “Discovery of tetrahydrotetramethylnaphthalene analogs as adult T-cell leukemia cell-selective proliferation inhibitors in a small chemical library constructed based on multi-template hypothesis” (Bioorg Med Chem, 2009).

Legend:
[1] = tested on: MOLT-4; assay: Antiproliferative activity against HTLV1-deficient human MOLT4 cells after 4 days by MTT assay; type: functional, cell-based; settings: MOLT-4, 96 h
Summary of the method: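 Cells were cultured without or with a range of test-compound concentrations for 4 days. Viable cell number was then measured by MTT, and IC50 values were calculated from it. The same protocol was run in parallel on S1T cells, an ATL patient-derived line.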

[2] = Antiproliferative activity against HTLV1-carrying human S1T cells isolated from peripheral blood mononuclear cells of adult T leukemic patient after 4 days by MTT assay; type: functional; settings: 96 h
Summary of the method: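 Cells grown 4 days without or with a range of compound concentrations; viable cell number read by MTT; IC₅₀ calculated from the resulting data.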

[3] = tested on: MOLT-4; assay: Selectivity index, ratio of IC50 for HTLV1-deficient human MOLT4 cells to IC50 for HTLV1-carrying S1T cells isolated from peripheral blood mononuclear cells of adult T leukemic patient; type: functional
Summary of the method: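 SI taken as IC₅₀ in MOLT-4 over IC₅₀ in S1T cells. Both IC₅₀ values come from 4-day MTT viable-cell counts over a range of concentrations.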

[4] = tested on: U-937; assay: Antiproliferative activity against human U937 cells; type: functional, cell-based
[5] = tested on: Jurkat; assay: Antiproliferative activity against human Jurkat cells; type: functional, cell-based
[6] = tested on: MOLT-4; assay: Antiproliferative activity against human MOLT4 cells; type: functional, cell-based
[7] = tested on: HL-60; assay: Antiproliferative activity against human HL60 cells; type: functional, cell-based
[8] = Induction of apoptosis in HTLV1-carrying human S1T cells isolated from peripheral blood mononuclear cells of adult T leukemic patient at 20 uM after 24 hrs using fluorescein isothiocyanate-conjugated annexin V staining by FACS analysis relative to control; type: functional
Summary of the method: (§1)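 Cells seeded at 1 × 10⁶/ml and held with or without 20 µM compound for 24 or 48 h. Apoptotic cells given as %; relative values are the ratio of treated to untreated apoptosis %.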

[9] = tested on: MOLT-4; assay: Cell cycle arrest in HTLV1-deficient human MOLT4 cells assessed as accumulation at G0/G1 phase at 20 uM after 24 hrs using propidium iodide/RNA staining buffer by FACS analysis; type: functional
Summary of the method: (§2)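 Cells seeded at 1 × 10⁶/ml with or without 20 µM compound for 24 h. Then PBS wash, fixing in 1% paraformaldehyde, permeabilising in 70% ethanol and 15 min propidium iodide/RNA staining. Phase populations given as % of cells.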

[10] = Induction of apoptosis in HTLV1-carrying human S1T cells isolated from peripheral blood mononuclear cells of adult T leukemic patient at 20 uM after 24 hrs using fluorescein isothiocyanate-conjugated annexin V staining by FACS analysis; type: functional; summary of the method: as §1
[11] = Cell cycle arrest in HTLV1-carrying human S1T cells isolated from peripheral blood mononuclear cells of adult T leukemic patient assessed as accumulation at G2/M phase at 20 uM after 24 hrs using propidium iodide/RNA staining buffer by FACS analysis; type: functional; summary of the method: as §2
[12] = tested on: MOLT-4; assay: Induction of apoptosis in HTLV1-deficient human MOLT4 cells at 20 uM after 48 hrs using fluorescein isothiocyanate-conjugated annexin V staining by FACS analysis; type: functional; summary of the method: as §1
[13] = tested on: MOLT-4; assay: Induction of apoptosis in HTLV1-deficient human MOLT4 cells at 20 uM after 24 hrs using fluorescein isothiocyanate-conjugated annexin V staining by FACS analysis; type: functional; summary of the method: as §1
[14] = tested on: MOLT-4; assay: Cell cycle arrest in HTLV1-deficient human MOLT4 cells assessed as accumulation at G2/M phase at 20 uM after 24 hrs using propidium iodide/RNA staining buffer by FACS analysis; type: functional; summary of the method: as §2
[15] = Induction of apoptosis in HTLV1-carrying human S1T cells isolated from peripheral blood mononuclear cells of adult T leukemic patient at 20 uM after 48 hrs using fluorescein isothiocyanate-conjugated annexin V staining by FACS analysis relative to control; type: functional; summary of the method: as §1
[16] = Cell cycle arrest in HTLV1-carrying human S1T cells isolated from peripheral blood mononuclear cells of adult T leukemic patient assessed as accumulation at S phase at 20 uM after 24 hrs using propidium iodide/RNA staining buffer by FACS analysis; type: functional; summary of the method: as §2
[17] = Cell cycle arrest in HTLV1-carrying human S1T cells isolated from peripheral blood mononuclear cells of adult T leukemic patient assessed as accumulation at G0/G1 phase at 20 uM after 24 hrs using propidium iodide/RNA staining buffer by FACS analysis; type: functional; summary of the method: as §2
[18] = Induction of apoptosis in HTLV1-carrying human S1T cells isolated from peripheral blood mononuclear cells of adult T leukemic patient at 20 uM after 48 hrs using fluorescein isothiocyanate-conjugated annexin V staining by FACS analysis; type: functional; summary of the method: as §1
[19] = tested on: MOLT-4; assay: Cell cycle arrest in HTLV1-deficient human MOLT4 cells assessed as accumulation at S phase at 20 uM after 24 hrs using propidium iodide/RNA staining buffer by FACS analysis; type: functional; summary of the method: as §2

| SMILES | IC50 [1] [µM] | IC50 [2] [µM] | Ratio IC50 [3] | other results |
| --- | --- | --- | --- | --- |
| COc1cc2c(cc1C(C)=O)C(C)(C)CCC2(C)C | 11.9 | 7 | 1.7 |  |
| CC1(C)CCC(C)(C)c2cc(C(=O)O)c(O)cc21 | 44.4 | 29.7 | 1.5 |  |
| CC1(C)CCC(C)(C)c2cc(C=O)ccc21 | 24.8 | 33 | 0.75 |  |
| CC1(C)CCC(C)(C)c2ccccc21 | > 100 | > 100 |  |  |
| CC(=S)c1cc2c(cc1O)C(C)(C)CCC2(C)C | 36.4 | 6.9 | 5.3 |  |
| CC1(C)CCC(C)(C)c2cc(C(N)=O)ccc21 | 39.4 | 37 | 1.1 |  |
| CCC(=O)c1cc2c(cc1O)C(C)(C)CCC2(C)C | 32.3 | 4.7 | 6.9 |  |
| CC(O)c1ccc2c(c1)C(C)(C)CCC2(C)C (racemic) | 34.4 | 39.3 | 0.87 |  |
| CC1(C)CCC(C)(C)c2cc(C(=O)c3ccccc3)c(O)cc21 | 28.3 | 15.2 | 1.9 |  |
| CC1(C)CCC(C)(C)c2cc(NC(=O)c3ccc(C(=O)O)cc3)ccc21 [TAMIBAROTENE] |  |  |  | IC50 [4]: 20.2 µM; IC50 [5]: 17.3 µM; IC50 [6]: 19.5 µM; IC50 [7]: 6 µM |
| CC(=O)c1ccc2c(c1)C(C)(C)CCC2(C)C | 66 | 6.9 | 9.6 |  |
| CON(C)C(=O)c1ccc2c(c1)C(C)(C)CCC2(C)C | 9.9 | 12.6 | 0.8 |  |
| CC(C)(C)C(=O)c1cc2c(cc1O)C(C)(C)CCC2(C)C | 43.2 | 41.5 | 1 |  |
| CC(=O)c1ccc(C)c(C)c1 | > 100 | > 100 |  |  |
| CC1(C)CCC(C)(C)c2cc(C(=O)c3ccccc3)ccc21 | 11.8 | 7 | 1.7 |  |
| CC(C)C(=O)c1cc2c(cc1O)C(C)(C)CCC2(C)C | 31.9 | 6 | 5.3 |  |
| CC(C)C(=O)c1ccc2c(c1)C(C)(C)CCC2(C)C | 34.6 | 3.8 | 9.1 |  |
| CCC(=O)c1ccc2c(c1)C(C)(C)CCC2(C)C | 21.5 | 4.7 | 4.6 |  |
| CC(=O)c1cc(C)cc(C)c1 | > 100 | > 100 |  |  |
| CC(=O)c1ccc(C)cc1C | > 100 | > 100 |  |  |
| CC1(C)CCC(C)(C)c2cc(C(=O)O)ccc21 | 61.1 | > 100 |  |  |
| CC(=O)c1cc2c(cc1O)C(C)(C)CCC2(C)C | 82.9 | 6.7 | 12.4 | Activity [8]: 1.3%; Activity [9]: 42.14%; Activity [10]: 10.1%; Activity [11]: 23%; Activity [12]: 4%; Activity [13]: 7%; Activity [14]: 11.1%; Activity [15]: 2.1%; Activity [16]: 40%; Activity [17]: 37%; Activity [18]: 10.1%; Activity [19]: 46.76% |
